Assay outcomes as filed in PubChem.
eIF4H FP inh: human eIF4H binding inhibitors, primary screen, translation initiation inhibitor project, biochemical, uHTS, fluorescence polarization; hit rate 0.94% among 290,000; inhibition, % at 35 µM; eIF4H fluorescence polarization binding assay; AID 2012, 2009; Eukaryotic translation initiation factor 4H (Homo sapiens), Q15056;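 also: calls also rest on retests at 20 µM and on dose response follow-up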
PABP polyA inh: PABP poly(A) RNA binding inhibitors, primary screen, biochemical, fluorescence polarization, uHTS; Polyadenylate-binding protein 1 (Homo sapiens), P11940; calls only at 35 µM; AID 2014, 2009; hit rate 1% among 290,000;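 also: calls also rest on retests at 20 µM and on dose response follow-up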
SUMO HTRF inh: inhibitors of in vitro SUMOylation cascade, primary screen, biochemical, HTRF, uHTS | inhibition, % at 35 µM | hit rate 0.36% among 290,000 | HTRF SUMOylation assay, SAE1/SAE2 + UBC9; in the data active = inhibition above about 50%, passing the limit was not always enough; inconclusive = no clear call, values can overlap the other calls
Target sequence (P63279 whole entry, looked up): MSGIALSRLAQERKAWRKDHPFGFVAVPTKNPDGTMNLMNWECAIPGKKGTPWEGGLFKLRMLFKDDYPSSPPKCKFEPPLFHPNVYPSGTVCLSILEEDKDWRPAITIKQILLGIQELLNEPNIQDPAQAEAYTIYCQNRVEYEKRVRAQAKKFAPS
eIF4E-4G inh: eIF4E–eIF4G protein interaction inhibitors, primary screen, biochemical, uHTS, TR-FRET, eIF4GI fragment | hit rate 0.37% among 220,000 | TR-FRET eIF4E-eIF4GI(517-606) binding, 2 h | AID 782, 2007 | inhibition, % at 21.7 µM;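 active = inhibition above about 30%, limit read from the data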;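 also: 0% = full FRET control wells and 100% = background wells lacking eIF4GI fragment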
PABP1 MLLE inh: inhibitors of PABP1 MLLE–PAM2 peptide binding, primary screen, biochemical, fluorescence polarization, FITC-PAM2, GST-MLLE. hit rate 0.36% among 360,000. inhibition, % at 20 µM; in the data active = inhibition above about 35%, passing the limit was not always enough;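 also: plate controls were DMSO wells with GST-MLLE for no effect and wells lacking GST-MLLE protein for full effect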
core dimer inh: inhibitors of HCV core protein dimerization, primary screen, biochemical, TR-FRET, high-throughput; TR-FRET GST/Flag-core106 dimerization, 1536-well; inhibition, % at 5 µM; hit rate 0.33% among 300,000; AID 1899, 2009;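 active = inhibition above the mean of all tested compounds plus 3 SD, set per screening campaign, cut at about 45% in these data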
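Test system: GST/Flag-tagged HCV core106 proteins; Medium: KF-containing HEPES buffer, pH 7.45, DTT, CHAPS, BSA; Times: compound-protein-antibody incubation 4 h at 22.5 °C; Detection: TR-FRET 671 and 617 nm emission; Benchmarks: wells lacking GST-core106 and wells with excess unlabelled core106.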
An asterisk follows results filed as active; i = inactive; ? = inconclusive; / = not tested or not shown; + = active, no number. This is a sample that favours compounds with a hit; in the whole collection about 1.8% have one here. Unless noted, no rule for the calls is given here.

SMILES	eIF4H FP inh	PABP polyA inh	SUMO HTRF inh	eIF4E-4G inh	PABP1 MLLE inh	core dimer inh
COc1ccc(N(CC(=O)N/N=C/c2ccc(-c3ccc([N+](=O)[O-])cc3)o2)S(=O)(=O)c2ccc(C)cc2)cc1Cl	6.2	i	35.7	0.2	-37.9	63.0*
COc1cc(NC(=O)CSc2nc3[nH]c(=O)cc(O)c3s2)cc(OC)c1OC	/	/	/	/	3.6	/
COc1ccc(OCC(=O)N2CC3(C)CC2CC(C)(C)C3)cc1 (stereo not drawn)	-7.2	i	-19.7	36.2*	2.4	6.6
COC(=O)CCCC1=CC2=C(c3ccccc3)C(=O)C(C)(OC(=O)C3CCCC3)C(=O)C2=CN1CCCCO (stereo not drawn)	1.0	i	31.9	2.3	14.4	3.0
COC(=O)C1=C(C(=O)OC)SC(=C2C(=S)C(C)(C)N(C(=O)C3CC3)c3ccccc32)S1	-14.5	i	-18.2	10.5	39.5*	2.1
COC(=O)c1cnc(NNS(=O)(=O)c2ccc(C(F)(F)F)cc2)nc1C(F)(F)F	6.7	i	-6.1	1.5	-40.5	4.0
CN(CC(=O)Nc1cccc(Cl)c1)S(=O)(=O)/C=C/c1ccccc1	/	/	/	/	5.2	/
Cc1ccc(CN2CCN(Cc3c[nH]c4ccccc34)CC2CCO)o1 (stereo not drawn)	-11.9	i	5.2	-2.1	-5.2	-3.6
O=C(Nc1ccc(Nc2ccncc2)cc1)c1ccc(Nc2ccnc3ccc([N+](=O)[O-])cc23)cc1	-3.1	i	69.4*	-58.1	-103.6	/
COCCOC(=O)c1c(N)n(CCCN2CCOCC2)c2nc3ccccc3nc12	1.8	i	33.2	92.5*	11.4	2.5
COc1c(Cl)cc(-c2noc(C)c2C(=O)NC(C)C)cc1Cl	4.1	i	-5.3	41.8*	8.6	4.7
COC(=O)CSc1nnc(CNC(=O)c2ccc(OC)c(OC)c2)n1C	-9.0	i	3.9	2.2	9.6	-8.6
O=C1OCC/C1=C\NCCCCCCCCN/C=C1\CCOC1=O	/	/	/	/	17.7	/
CN(c1ccccc1)S(=O)(=O)c1cccc(C(=O)NC2CCCCC2)c1	/	/	/	/	84.7*	/
O=C(Cc1cccs1)Nc1nnc(Cc2ccccc2)s1	60.7	i	36.5	17.2	9.3	82.6*
O=[N+]([O-])c1ccc(-c2ccc(/C=N/c3c(-c4ccco4)nc4ccccn34)o2)cc1	?	+	-9.4	-0.5	10.3	2.5
CC1(C)CC(NC(=O)C2CCN(S(=O)(=O)c3ccc(F)cc3)CC2)CC(C)(C)N1	10.5	i	3.9	/	8.1	-7.2
O=C(CCCc1ccccn1)c1ccc(-c2ccccc2)cc1	/	/	/	/	6.3	/
c1ccc(NC2=NCCN2CC2CCCCCC2)cc1	/	/	/	/	7.0	3.4
Cc1cccc(CCNC(=O)CCS(=O)(=O)c2cc3c(cc2Cl)NC(=O)CO3)c1	-5.4	i	-0.5	/	12.9	-4.3
Cc1c(O)ccc2cc(S(=O)(=O)c3ccccc3)c(=O)oc12	10.0	i	24.9	/	43.9*	-3.0
CCN(CC)C(=O)CSc1nc2ccccc2c(=O)n1-c1cccc(OC)c1	-4.7	i	19.5	2.2	-4.8	5.1
Cc1ccnc(NC(c2ccccc2O)c2oc(CO)cc(=O)c2O)c1 (stereo not drawn)	13.6	i	-16.6	11.5	6.7	-6.2
CC(C)(C)OC(=O)N1CC2(CCCCC2)CC1Cc1ccc(C(F)(F)F)cc1 (stereo not drawn)	/	/	/	/	-8.6	/
CCOC(=O)C1=C(C)Nc2sc(C(=O)c3ccc(C)cc3)c(N)c2C1c1ccc(C(=O)OC)cc1 (stereo not drawn)	86.6	+	22.8	2.5	9.6	4.6
SMILES	eIF4H FP inh	PABP polyA inh	SUMO HTRF inh	eIF4E-4G inh	PABP1 MLLE inh	core dimer inh
N#Cc1c2n(c(=S)n(-c3ccccc3)c1=O)CCCCC2	5.1	i	5.0	3.5	13.8	-4.2
COc1ccccc1N1CCN(S(=O)(=O)c2ccc3c(c2)NC(=O)C(C)S3)CC1 (stereo not drawn)	0.1	i	-5.6	/	11.0	16.1
Cn1cccc1/C=C1\SC(=O)N(c2ccc(O)cc2)C1=O	0.7*	+	14.6	-5.4	17.4	3.0
O=C(CCN1C(=O)/C(=C/c2ccco2)SC1=S)Nc1ccc(C(=O)O)c(O)c1	86.2*	+	/	/	-7.8	4.4
O=C(NC(=S)NNC(=O)c1ccccc1O)c1ccc([N+](=O)[O-])cc1	3.3	i	-11.9	/	40.5*	-1.1
CCc1ccc(NC(=O)CN2CCCN(S(=O)(=O)c3ccc(F)cc3)CC2)cc1	0.4	i	-14.1	/	4.7	2.8
CC1(C)c2ccccc2N2CCC(=O)NC21/C=C/c1ccco1 (stereo not drawn)	?	+	15.9	2.9	-74.8	0.2
CC(C)CN1C(=O)c2ccc(C(=O)Nc3ccc(O)cc3C(=O)O)cc2C1=O	1.3	i	9.9	/	-1.8	1.9
C=CCn1c(SCC(=O)NC2CCCC2)nc2c([nH]c3ccccc32)c1=O	5.3	i	11.3	/	-4.8	5.2
COc1cccc(OCC(=O)NC2CCS(=O)(=O)C2)c1 (stereo not drawn)	/	/	/	/	-8.4	/
O=c1cc(Cc2ccccc2)[nH]c(=S)[nH]1	-9.6	i	-0.9	5.4	32.6	4.0
COc1cc(C(=S)N2CCCCC2)ccc1O	-5.7	i	10.7	5.1	38.1*	4.8
COC(=O)N/N=C(C)\C=C\c1ccco1	28.6	i	20.2	-0.6	8.6	4.0
CC(=O)NC(=S)Nc1ccc(-c2nc3ccc(C)cc3s2)cc1	-8.6	i	33.2	-27.3	0.7	-7.6
CN1C/C(=C\c2ccc(N3CCOCC3)cc2)C(=O)/C(=C/c2ccc(N3CCOCC3)cc2)C1	77.6*	+	1.9	0.7	-133.2	2.6
O=C(CSc1nc2[nH]ncc2c(=O)n1-c1ccccc1)c1ccc2c(c1)OCCO2	-1.4	i	11.7	-34.1	-17.3	4.9
CN(NC(=O)c1ccco1)c1nc2ccccc2nc1C(F)(F)F	+	+	-5.0	1.2	2.0	2.4
COc1ccccc1N1CCN(C(=O)C(C)CS(=O)(=O)c2ccc3c(c2)NC(=O)CS3)CC1 (stereo not drawn)	56.3*	i	-1.8	/	-8.7	-282.6
O=C(c1nc2ccccn2c1CNCCOc1cccnc1)N1CCOCC1	2.8	i	8.2	2.6	1.8	-0.8
O=C(COC(=O)c1cccnc1)NC1CCCc2ccccc21 (stereo not drawn)	78.0*	i	14.3	-2.5	8.4	/
CCSc1ccc2nnc(-c3cccc(F)c3)n2n1	1.8	i	30.3	55.6*	-12.4	1.6
Cn1nc([N+](=O)[O-])c(C(C#N)c2nc3ccccc3n2C)c(Cl)c1=O (stereo not drawn)	?	i	15.0	-0.3	65.0*	-6.3
Cc1c(C(=O)OCC(=O)N(C)c2ccccc2)oc2ccccc12	0.1	i	19.0	/	-2.6	4.4
O=C(CCSCCC(=O)NCC1CCCO1)NCC1CCCO1 (stereo not drawn)	-12.5	i	23.3	1.4	30.9	-3.6
NS(=O)(=O)c1ccc(N=Nc2ccc(=O)[nH]c2O)cc1	90.2*	+	21.1	37.2*	-4.7	-16.3
